Assay results taken from ChEMBL document CHEMBL1131336, “Synthesis and serotonin receptor affinities of a series of trans-2-(indol-3-yl)cyclopropylamine derivatives” (J Med Chem, 1998).

Legend:
[1] = molecular target: T1, 5-hydroxytryptamine receptor 1A (Rattus norvegicus, UniProt P19327); experiment: Binding affinity against the 5-hydroxytryptamine 1A receptor labelled with [3H]8-OH-DPAT in rat hippocampal homogenates; format: tissue-based, Hippocampus
T1 sequence (P19327 whole entry): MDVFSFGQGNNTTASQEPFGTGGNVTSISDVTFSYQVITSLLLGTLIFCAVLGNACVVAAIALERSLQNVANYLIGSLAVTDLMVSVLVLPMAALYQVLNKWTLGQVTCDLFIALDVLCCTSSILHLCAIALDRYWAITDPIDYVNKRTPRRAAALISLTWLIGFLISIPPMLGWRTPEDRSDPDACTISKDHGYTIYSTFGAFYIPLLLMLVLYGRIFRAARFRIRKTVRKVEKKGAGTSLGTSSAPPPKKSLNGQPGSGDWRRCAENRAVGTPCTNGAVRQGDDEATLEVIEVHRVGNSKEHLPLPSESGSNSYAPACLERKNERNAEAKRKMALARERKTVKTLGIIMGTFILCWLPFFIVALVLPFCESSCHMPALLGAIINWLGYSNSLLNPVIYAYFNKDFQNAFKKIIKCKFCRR
Procedure, shortened: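 Buffer is 50 mM Tris HCl pH 7.4 with 0.5 mM Na2EDTA, 0.1% Na ascorbate and pargyline. Triplicate tubes with 200-400 µg protein, 15 min at 37 °C, GF/C filtration. Nonspecific binding set with 10 µM 5-HT.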

[2] = molecular target: 5-hydroxytryptamine receptor 2A (Homo sapiens, UniProt P28223); experiment: Binding affinity against the cloned human 5-hydroxytryptamine 2A receptor using [125I]DOI as the radioligand
Procedure, shortened: (§1)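 AV12 hamster fibroblast membranes stably expressing the human receptor, with 0.07-0.15 nM [125I]DOI. Buffer is 10 µM pargyline, 9.75 mM MgCl2, 0.5 mM EDTA, 0.1% ascorbate and 50 mM Tris pH 7.4. Incubation 30 min at 37 °C with about 40 µg (5-HT2A) or 30 µg (5-HT2C) protein, then gamma counting. Nonspecific binding set with 1 µM ketanserin (2A) or 10 µM mianserin (2C).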

[3] = molecular target: 5-hydroxytryptamine receptor 2B (Homo sapiens, UniProt P41595); experiment: Binding affinity against the cloned human 5-hydroxytryptamine 2B receptor using [3H]5-HT as the radioligand
Procedure, shortened: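 Membranes come from AV12 hamster fibroblasts stably expressing the human receptor. About 2 nM [3H]-5-HT is used with drug dilutions spanning 6 log units, in 3 mM CaCl2, 10 µM pargyline, 50 mM Tris and 0.1% ascorbic acid, pH 7.4. Triplicate tubes with 100-150 µg protein, 15 min at 37 °C, PEI-soaked GF/B filtration. Nonspecific binding set with 10 µM 5-HT or 10 µM 1-naphthylpiperazine.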

[4] = molecular target: T2, 5-hydroxytryptamine receptor 2C (Homo sapiens, UniProt P28335); experiment: Binding affinity against the cloned human 5-hydroxytryptamine 2C receptor using [125I]DOI as the radioligand; procedure, shortened: as §1
T2 sequence (P28335 whole entry): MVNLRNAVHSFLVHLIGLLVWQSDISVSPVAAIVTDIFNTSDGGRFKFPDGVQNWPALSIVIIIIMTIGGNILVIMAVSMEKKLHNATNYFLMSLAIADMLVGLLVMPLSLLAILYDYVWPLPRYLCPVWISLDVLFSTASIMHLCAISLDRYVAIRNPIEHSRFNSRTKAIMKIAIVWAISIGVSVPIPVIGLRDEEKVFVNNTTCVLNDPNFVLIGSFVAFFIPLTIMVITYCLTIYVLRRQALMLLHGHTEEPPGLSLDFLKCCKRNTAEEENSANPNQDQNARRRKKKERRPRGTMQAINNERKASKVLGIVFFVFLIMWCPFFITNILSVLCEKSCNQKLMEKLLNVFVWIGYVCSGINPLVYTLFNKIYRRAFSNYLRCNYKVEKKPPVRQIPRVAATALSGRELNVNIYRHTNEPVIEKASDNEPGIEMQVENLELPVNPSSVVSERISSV

5-hydroxytryptamine receptor 2A, sequence (P28223 whole entry): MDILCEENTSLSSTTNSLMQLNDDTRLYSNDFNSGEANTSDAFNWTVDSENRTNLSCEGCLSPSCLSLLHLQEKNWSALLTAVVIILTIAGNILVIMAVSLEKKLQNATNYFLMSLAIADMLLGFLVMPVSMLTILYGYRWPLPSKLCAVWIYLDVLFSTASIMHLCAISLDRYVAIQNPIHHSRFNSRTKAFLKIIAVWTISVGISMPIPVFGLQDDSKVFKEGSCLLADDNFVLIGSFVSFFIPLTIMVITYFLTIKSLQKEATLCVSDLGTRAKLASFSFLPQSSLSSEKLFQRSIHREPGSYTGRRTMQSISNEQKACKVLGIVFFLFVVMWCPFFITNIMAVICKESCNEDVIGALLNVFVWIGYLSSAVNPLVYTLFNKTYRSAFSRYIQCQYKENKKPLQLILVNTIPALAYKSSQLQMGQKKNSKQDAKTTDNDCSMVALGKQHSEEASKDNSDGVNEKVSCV
5-hydroxytryptamine receptor 2B, sequence (P41595 whole entry): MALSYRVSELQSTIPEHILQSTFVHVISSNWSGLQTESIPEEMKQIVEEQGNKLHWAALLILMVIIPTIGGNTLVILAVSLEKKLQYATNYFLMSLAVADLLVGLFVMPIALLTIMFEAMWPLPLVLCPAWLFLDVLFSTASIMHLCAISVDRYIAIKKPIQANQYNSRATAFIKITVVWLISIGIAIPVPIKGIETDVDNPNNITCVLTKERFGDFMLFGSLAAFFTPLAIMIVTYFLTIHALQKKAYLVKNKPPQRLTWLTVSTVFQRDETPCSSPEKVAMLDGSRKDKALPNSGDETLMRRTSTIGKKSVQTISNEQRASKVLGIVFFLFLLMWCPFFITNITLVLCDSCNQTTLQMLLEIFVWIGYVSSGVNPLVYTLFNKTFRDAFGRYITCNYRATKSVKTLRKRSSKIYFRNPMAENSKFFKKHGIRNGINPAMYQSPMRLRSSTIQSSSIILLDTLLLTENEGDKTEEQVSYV

SMILES	Ki [1]	Ki [2]	Ki [3]	Ki [4]
COc1ccc2[nH]cc(C3CC3N)c2c1 (stereo not drawn)	40.1 nM	30.9 nM	38.1 nM	17.8 nM
NC1CC1c1c[nH]c2ccc(F)cc12 (stereo not drawn)	258 nM	10.2 nM	5.7 nM	1.9 nM
COc1cccc2[nH]cc(C3CC3N)c12 (stereo not drawn)	–	45.9 nM	64.9 nM	11.8 nM
CC(CN)c1c[nH]c2ccccc12 (stereo not drawn)	–	41 nM	87 nM	9.3 nM
COc1ccc2[nH]cc(C(C)CN)c2c1 (stereo not drawn)	–	2.2 nM	8.3 nM	1 nM
N[C@H]1C[C@@H]1c1c[nH]c2ccccc12	810 nM	132 nM	93.5 nM	21.3 nM
N[C@@H]1C[C@H]1c1c[nH]c2ccccc12	258 nM	98.2 nM	58.5 nM	44.1 nM
NC1CC1c1c[nH]c2ccccc12 (racemic)	–	164 nM	58.3 nM	29.9 nM
